The record followed here is ChEMBL document CHEMBL1124208, “Retro-inverso concept applied to the complete inhibitors of enkephalin-degrading enzymes” (J Med Chem, 1988).

A short description of assay [1]: Inhibition of [3H]Leu-enkephalin binding to Dipeptidyl aminopeptidase (DAP). Further details: species or system Rattus norvegicus. In a few lines: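 Membrane-bound DAP partially purified from rat brain. […] IC50 by log probit analysis of five inhibitor concentrations, mean ± SEM of four independent experiments.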
The target of assay [2] is T1, Neprilysin (Oryctolagus cuniculus, UniProt P08049).
T1 sequence (P08049 whole entry): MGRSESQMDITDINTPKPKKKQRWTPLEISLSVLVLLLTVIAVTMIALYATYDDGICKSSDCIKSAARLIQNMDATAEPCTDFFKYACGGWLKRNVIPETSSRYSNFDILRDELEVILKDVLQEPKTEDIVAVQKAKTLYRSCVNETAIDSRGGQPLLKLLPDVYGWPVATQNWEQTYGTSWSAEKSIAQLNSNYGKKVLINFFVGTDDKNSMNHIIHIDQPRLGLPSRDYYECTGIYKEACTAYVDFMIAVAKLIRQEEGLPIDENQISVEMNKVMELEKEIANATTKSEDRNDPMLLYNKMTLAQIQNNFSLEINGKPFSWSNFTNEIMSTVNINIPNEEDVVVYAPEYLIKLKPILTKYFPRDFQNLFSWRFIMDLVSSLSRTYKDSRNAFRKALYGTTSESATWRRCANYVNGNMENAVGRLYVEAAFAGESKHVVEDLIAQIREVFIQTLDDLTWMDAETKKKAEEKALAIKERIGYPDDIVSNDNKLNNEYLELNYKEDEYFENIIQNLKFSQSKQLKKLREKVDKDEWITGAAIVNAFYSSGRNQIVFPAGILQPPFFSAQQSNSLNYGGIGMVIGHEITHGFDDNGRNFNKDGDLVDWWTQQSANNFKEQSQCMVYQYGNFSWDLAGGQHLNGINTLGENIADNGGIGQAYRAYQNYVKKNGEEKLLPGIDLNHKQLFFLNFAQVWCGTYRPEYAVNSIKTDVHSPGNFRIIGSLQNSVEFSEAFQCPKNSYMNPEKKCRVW
Kind of assay: Inhibition of [3H]Ala2-Leu-enkephalin binding to Neutral endopeptidase (NEP). In a few lines: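 NEP purified to homogeneity from rabbit kidney (single 94 kD band on SDS-PAGE), 1 pmol/100 μL final. Enzyme preincubated 15 min at 25 °C with or without increasing inhibitor in 50 mM Tris-HCl pH 7.0. [3H]D-Ala2-Leu-enkephalin then added at 20 nM final and the reaction stopped after 30 min with HCl. IC50 from log probit analysis of five inhibitor concentrations, mean ± SEM of four independent experiments.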

Assay [3] in a line: Inhibition of [3H]Leu-enkephalin binding to aminopeptidase. Further details: species or system Sus scrofa. Summed up:
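Uses commercial purified pig kidney aminopeptidase N without further purification. Enzyme preincubated 15 min at 25 °C with inhibitor in 50 mM Tris-HCl pH 7.0. [3H]Leu-enkephalin then added at 10 nM final (Km 50 μM) and the reaction stopped with HCl. IC50 by log probit analysis of five inhibitor concentrations, mean ± SEM of four independent experiments.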

Take `CC(C(=O)O)C(=O)NC(Cc1ccccc1)C(=O)NO` (stereo in doubt; 9): the results for the IC50 in assay [1], in assay [2] and in assay [3] were 71 nM, 320 nM and ~100000 nM, respectively.
With `CN(O)C(=O)C[C@@H](Cc1ccccc1)NC(=O)CC(=O)O`, the IC50 – broadly, the concentration needed to halve the response being measured – in assay [2] was 1730 nM; in assay [3] it was > 100000 nM.
As for `CC(C(=O)O)C(=O)NC(Cc1ccccc1)C(=O)NO` (stereo in doubt; 8), the IC50 in assay [1] was 2700 nM; in assay [2] it was 945 nM; in assay [3], 6100 nM.
For `O=C(O)CC(=O)N[C@H](Cc1ccccc1)C(=O)NO`, the IC50 in assay [1] is ~32000 nM; in assay [2], 3350 nM; in assay [3], ~20000 nM.
`O=C(O)CNC(=O)C(Cc1ccccc1)C(=O)NO` (racemic): the IC50 in assay [1] was 35000 nM; in assay [3], 100000 nM.
Turning to `O=C(O)CC(=O)N[C@@H](Cc1ccccc1)C(=O)NO`, the IC50 in assay [1] was determined as 2000 nM; in assay [2], 2500 nM; in assay [3], 400000 nM.
On to `CC(C(=O)O)C(=O)NC(CC(=O)NO)Cc1ccccc1` (stereo unspecified), for which the figures for the IC50 in assay [1], in assay [2] and in assay [3] were 17.5 nM, 1.6 nM and 8600 nM, respectively.
Consider `C[C@H](NC(=O)[C@@H](CC(=O)NO)Cc1ccccc1)C(=O)O` (racemic) [KELATORPHAN], for which the IC50 in assay [1] came out at 0.9 nM; in assay [2] it was 1.7 nM; in assay [3] it was 380 nM.
For the compound `O=C(O)CNC(=O)C(CC(=O)NO)Cc1ccccc1` (racemic), the IC50 in assay [1] is 21 nM; in assay [3], 2000 nM.
Turning to `O=C(CC(Cc1ccccc1)NC(=O)C(Cc1ccccc1)C(=O)O)NO` (stereo unspecified), the IC50 in assay [1] came to 32.5 nM; in assay [2], 3.7 nM; in assay [3], 6200 nM.
As for `O=C(CC(Cc1ccccc1)C(=O)NC(Cc1ccccc1)C(=O)O)NO` (racemic), the IC50 in assay [2] was 2.5 nM; in assay [3], 130 nM.
For `CN(O)C(=O)[C@@H](Cc1ccccc1)NC(=O)CC(=O)O`, in assay [2], the IC50 was 6070 nM.
Turning to `O=C(O)CC(=O)N[C@H](CC(=O)NO)Cc1ccccc1`, the IC50 in assay [1] was found to be 450 nM; in assay [2] it was 2.5 nM; in assay [3], 150000 nM.
For `O=C(O)CC(=O)N[C@@H](CC(=O)NO)Cc1ccccc1`, in that order: 140 nM, 0.5 nM and 2000 nM.
